Reference: PMC9929523 (International Journal for Parasitology: Drugs and Drug …, 2023)
Where “and” joins values, the source holds several entries; their conditions need not be identical. Equal entries are not always repeated. Where two headings read alike, the source gives them in different places.

What was measured:
Schistosoma mansoni = test: S. mansoni killing in vitro; format: cell-based
Summary of the method: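 Hamster-derived adult male worms, 10 per well, in DMEM with 10% heat-inactivated FBS and antibiotic/antimycotic. Dosed within 2–4 h of harvest from 100X DMSO spikes: 0–143 μM, triplicate, 45 min at 37 °C, 5% CO2. Second set used 143 μM or DMSO for 15, 30 or 45 min. Worms washed thrice and cultured 14 days, medium changed every other day. Daily survival scored by motility, shedding, opacity and tegument blebbing; Kaplan-Meier curves.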

[1] = Clinical human OXA pharmacokinetics; format: in vivo; settings: 40 mg/kg dose, assuming dose proportionality
[2] = Estimation of human hepatic inlet; format: in vivo
[3] = Hepatic microsomal stability; format: in vitro ADME; settings: mouse, liver microsomes, pH 7.4, intrinsic clearance, 1 μM OXA, 0.2 mg protein per ml
Summary of the method: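 Test compound (1 μM) incubated with mouse hepatic microsomes at 1, 0.5 and 0.2 mg/mL in 100 mM potassium phosphate, pH 7.4. Samples filtered and analysed by LC-MS/MS. Log-transformed data gave half-life. CLint (μl/min/mg) = ln2 × incubation volume / (half-life × mg protein). Unbound CLint came from the y-intercept of microsomal concentration vs 1/CLint.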

[4] = Blood to plasma ratio, Rb; format: in vitro ADME; settings: female, C57Bl/6J, mouse, fresh heparinized whole blood and fresh plasma
Summary of the method: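 Heparinized whole blood from female C57Bl/6J mice and matching fresh plasma were each spiked from a 10 mM DMSO stock to a final 5 μM and held 30 min at 37 °C. Samples were spun at 8000×g for 3 min, extracted into ACN/MeOH with diclofenac internal standard, and measured by LC-MS/MS. Rb = concentration in directly spiked plasma / concentration in plasma from spiked blood.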

Mouse pharmacokinetics = format: in vivo
[5] = Tissue distribution in wild-type C57Bl/6J mice; format: in vivo, mouse; settings: 4-h time point, 100 mg/kg oral dose
P-gp efflux transporter = test: Tissue distribution in P-gp knockout mice; format: in vivo, mouse; settings: wild-type vs P-gp knockout mice, 4 h after 100 mg/kg oral dose
Formulation solubility = format: physicochemical
Summary of the method: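 The aim was an oral dosing vehicle. Co-solvent solutions (polyethylene glycol or ethanol) were checked for precipitation by diluting 1:10 into saline. A 10 mg/ml solution was prepared in 100 mM acetate buffer, pH 4.5.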

[6] = ref Daneshmend and Homeida, 1987, cited from earlier work
[7] = Estimation of mouse hepatic inlet
S. haematobium = settings: meta-analysis, S. haematobium infections; ref Zwang and Olliaro, 2014; cited from earlier work
S. mansoni = settings: meta-analysis, S. mansoni infections; ref Zwang and Olliaro, 2014; cited from earlier work
schistosomiasis = settings: sub-Saharan Africa; ref Doenhoff et al., 2009; cited from earlier work
[8] = female, C57Bl/6J, mouse, plasma, iv, 3 mg/kg
[9] = female, C57Bl/6J, mouse, plasma, po, 100 mg/kg, pH 4.5
[10] = patients n = 9, single oral dose 1000 mg
[11] = 100 mg/kg PO acetate buffer, WinNonlin one-compartment model
[12] = 100 mg/kg PO acetate buffer, method of residuals

## CC(C)NCC1CCc2cc(CO)c([N+](=O)[O-])cc2N1 (stereo not drawn) [OXA, oxamniquine]
Schistosoma mansoni; 35.75 μM and 14.3 μM, 45 min exposure, 14 days
  worm killing at lower concentrations: minimal worm killing
Schistosoma mansoni; 71.5 μM, 45 min exposure, 14 days
  worm survival: significantly reduced
Schistosoma mansoni; 143 μM, 45 min exposure, 14 days
  worm survival: significantly reduced
Schistosoma mansoni; 143 μM, 45 min exposure, adult male worms, 14 days
  worm killing: 90%
Schistosoma mansoni; 143 μM, exposure 15 and 30 min
  efficacy of worm killing with shorter exposure times: maintained
[1]
  expected maximal plasma levels: 9 to 14 µM
[2]
  rate of absorption in the human intestine: approximately 2.5 % per minute
[3]
  microsomal CLint at 1 μM: 196 µL/min/mg
[4]
  blood plasma ratio at 30 min, 5 μM: 1.6
Mouse pharmacokinetics; 100 mg/kg PO, 100 mM acetate buffer pH 4.5
  Cl clearance: 9.54 ± 0.18 L/h/kg
Mouse pharmacokinetics; [8]
  AUC(0-inf): 1.1 µM·h
  Cmax: 2.2 ± 0.1 µM
  Tmax: 5 min
  clearance: 9.42 ± 0.18 L/h/kg
  half-life: 51 ± 6 min
Mouse pharmacokinetics; [9]
  AUC(0-inf): 26.1 ± 1.7 µM·h
  CL/F: 13.8 ± 0.84 L/h/kg
  Cmax: 11.8 ± 1.6 µM
  Tmax: 50 min
  bioavailability: 69.5 ± 5.3%
  half-life: 58 ± 6 min
[5]
  bile concentration relative to liver tissue: 15 fold
P-gp efflux transporter
  impact of efflux transporter P-gp on tissue distribution: no indication that the efflux transporter P-gp impacts tissue distribution
Formulation solubility
  solubility dependence on pH: increases at low pH
Formulation solubility; 100 mM acetate buffer, pH 4.5
  stable solution concentration: 10 mg/mL
[6]; human, approximately 20 mg/kg oral dose
  peak plasma concentrations: 4 to 7 µM
[6]; [10]
  AUC(0-∞): 20.2 ± 4.9 µM·h
  Cmax: 4.5 ± 0.9 µM
  T1/2: 151 ± 23 min
  Tmax: 103 ± 12 min
[7]; [11]
  Inlet Concentration (portal): 118 µM and 118 ± 10 µM
  ka absorption rate constant: 0.043 min⁻¹
[7]; [12]
  Inlet Concentration (portal): 132 µM and 132 ± 11 µM
  ka absorption rate constant: 0.049 min⁻¹
[7]; C57Bl/6J, mouse, in vivo, po, 100 mg/kg, ke elimination rate constant, 100 mg/kg PO acetate buffer, method of residuals
  k el: 0.0002 s⁻¹
[7]; mouse, true value could range between 0.7 and 1
  fraction orally absorbed (Fa x Fg): 0.7

## O=C(C1CCCCC1)N1CC(=O)N2CCc3ccccc3C2C1 (stereo not drawn) [praziquantel]
S. haematobium
  cure rate: 77.1%
S. mansoni
  cure rate: 76.7%
schistosomiasis
  cure rates: 60–90%
